Assay results reported in ChEMBL document CHEMBL3045815, “The cruciferous phytoalexins rapalexin A, brussalexin A and erucalexin: chemistry and metabolism in Leptosphaeria maculans” (Bioorg Med Chem, 2012).
One block for each molecule: values may come before it.

Assays:
Plenodomus lingam [1] = assay: Antifungal activity against Leptosphaeria maculans assessed as mycelial radial growth inhibition on potato dextrose agar at 0.10 mM relative to control; format: functional
Method in brief: (§1)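 Mycelial radial growth on PDA. L. maculans isolates BJ-125 or UAMH-9410 were grown on V8 agar for 14 days at 23 °C under constant light. Wells with PDA containing test compound (0.50, 0.20 or 0.10 mM) or control, each with 1% CH3CN, were inoculated centrally with inverted 4 mm plugs from 7-day-old V8 plates. Growth after 5 days under constant light gave % inhibition = 100 − (amended/control growth × 100); ± SD.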

Plenodomus lingam [2] = assay: Antifungal activity against Leptosphaeria maculans assessed as mycelial radial growth inhibition on potato dextrose agar at 0.20 mM relative to control; format: functional; method in brief: as §1
[3] = Half life in Leptosphaeria maculans; format: ADME, organism-based; settings: plenodomus lingam
Method in brief: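 Minimal medium inoculated with L. maculans BJ-125 spores was shaken at 120 rpm and 23 °C under constant light. After 2 days, compound was added in CH3CN (0.10 mM final); uninoculated medium served as control. Samples were taken immediately and at intervals up to 72–96 h, then frozen or extracted with EtOAc. Extracts were concentrated, taken up in CH3CN and analysed by HPLC.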

Plenodomus lingam [4] = assay: Antifungal activity against Leptosphaeria maculans assessed as mycelial radial growth inhibition on potato dextrose agar at 0.50 mM relative to control; format: functional; method in brief: as §1
[5] = Half life in water; format: physicochemical
[6] = Half life in potato dextrose agar medium; format: physicochemical

- half-life [3]: < 6 h
Compound: CON1c2ccccc2C(=O)C12CN=C(SC)S2 (racemic) [RAC-ERUCALEXIN]
- inhibition at 100 µM (Plenodomus lingam [1]): 6%
- inhibition at 200 µM (Plenodomus lingam [2]): 17%
- inhibition at 500 µM (Plenodomus lingam [4]): 40%

- half-life [5]: 48 h
- half-life [6]: 15 h
Compound: C=CCNC(=O)SCc1c[nH]c2ccccc12 [BRUSSALEXIN A]
- inhibition at 100 µM (Plenodomus lingam [1]): 7%
- inhibition at 200 µM (Plenodomus lingam [2]): 25%
- inhibition at 500 µM (Plenodomus lingam [4]): 43%

- half-life [5]: > 72 h
Compound: OCc1c[nH]c2ccccc12 [INDOLE-3-CARBINOL]
- inhibition at 100 µM (Plenodomus lingam [1]): 19%
- inhibition at 200 µM (Plenodomus lingam [2]): 27%
- inhibition at 500 µM (Plenodomus lingam [4]): 52%

The next lines start with the molecule.

Compound: COc1cccc2[nH]cc(N=C=S)c12 [RAPALEXIN A]
- inhibition at 100 µM (Plenodomus lingam [1]): 21%
- inhibition at 200 µM (Plenodomus lingam [2]): 53%
- inhibition at 500 µM (Plenodomus lingam [4]): 100%

Compound: CON1c2ccccc2C(O)C12CN=C(SC)S2 (mixture of isomers) [DIHYDROERUCALEXIN]
- inhibition at 100 µM (Plenodomus lingam [1]): 7%
- inhibition at 200 µM (Plenodomus lingam [2]): 13%
- inhibition at 500 µM (Plenodomus lingam [4]): 23%

Compound: CNC(=S)SCc1c[nH]c2ccccc12
- inhibition at 100 µM (Plenodomus lingam [1]): 17%
- inhibition at 200 µM (Plenodomus lingam [2]): 35%
- half-life [5]: 20 h
- half-life [6]: 24 h
- inhibition at 500 µM (Plenodomus lingam [4]): 61%
